Activity calls are given as the source filed them.
Columns and labels:
[1] = molecular target: T1, Fatty-acid amide hydrolase 1 (Rattus norvegicus, UniProt P97612); assay: Competitive inhibition of rat brain FAAH using [3H]AEA as substrate after 10 mins by Dixon plot analysis
T1 sequence (P97612 whole entry): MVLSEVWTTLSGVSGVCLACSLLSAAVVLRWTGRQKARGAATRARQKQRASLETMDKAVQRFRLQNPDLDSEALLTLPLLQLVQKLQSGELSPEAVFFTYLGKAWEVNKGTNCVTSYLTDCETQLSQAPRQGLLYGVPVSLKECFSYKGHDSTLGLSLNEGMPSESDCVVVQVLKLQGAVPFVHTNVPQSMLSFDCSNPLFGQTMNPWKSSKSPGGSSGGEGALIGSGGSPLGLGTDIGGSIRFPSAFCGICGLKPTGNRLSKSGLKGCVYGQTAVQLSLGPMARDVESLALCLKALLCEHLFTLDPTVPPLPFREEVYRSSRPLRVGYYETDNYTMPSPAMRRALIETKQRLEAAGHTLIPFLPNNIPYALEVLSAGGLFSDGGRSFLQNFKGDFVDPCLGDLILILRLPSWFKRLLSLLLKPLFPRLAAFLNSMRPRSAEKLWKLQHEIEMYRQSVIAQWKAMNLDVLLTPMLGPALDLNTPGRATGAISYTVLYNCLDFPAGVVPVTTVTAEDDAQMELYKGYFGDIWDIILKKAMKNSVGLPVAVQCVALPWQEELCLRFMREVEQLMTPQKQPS
Procedure, shortened: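 Kinetic study in rat brain homogenate (1 µg protein per assay). [3H]AEA hydrolysis ran for 10 min at 37 °C in Tris-EDTA buffer, pH 7.4, with the AEA:fatty acid-free BSA ratio held at 1:~4.5 across substrate levels. Radioactivity was measured by charcoal separation and scintillation counting. Data were fitted to competitive, mixed-type and non-competitive models, and the best model was chosen by Akaike's criterion.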

[2] = molecular target: T2, Fatty-acid amide hydrolase 1 (Rattus norvegicus) (UniProt P97612); assay: Inhibition of rat brain FAAH using [3H]AEA as substrate after 10 mins in presence of N-(3-Chloropyridin-2-yl)-2-(4-((2-(trifluoromethyl)pyridin-4-yl)amino)phenyl)propanamide by liquid scintillation counting analysis
T2 sequence (whole entry): T1 sequence (P97612 whole entry)
Procedure, shortened: (§1)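 Rat (Wistar or Sprague-Dawley) brain homogenate without cerebella, washed and pre-incubated 15 min at 37 °C to clear endogenous substrate. Compound (in ethanol or DMSO) was mixed with 1 µg protein on ice in 10 mM Tris-HCl, 1 mM EDTA, pH 7.4. Reaction used 0.5 µM [3H]AEA with fatty acid-free BSA for 10 min at 37 °C. It was stopped with charcoal/HCl, and supernatant tritium was counted. ≥5 half-log concentrations, ≥3 experiments; maximum inhibition = 100 − fitted bottom.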

[3] = molecular target: T2, Fatty-acid amide hydrolase 1 (Rattus norvegicus); assay: Reversible inhibition of rat brain FAAH at 0.2 to 2 uM using [3H]AEA as substrate preincubated for 60 mins followed by substrate addition by liquid scintillation counting analysis
Procedure, shortened: (§2)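 Rat brain homogenate at 20-fold normal strength was preincubated with vehicle or compound for 60 min, then diluted 20-fold and assayed with [3H]AEA for 10 min at 37 °C. In parallel, compound was added to vehicle-preincubated aliquots at the post-dilution free concentrations and at the undiluted final concentrations. Tritium was counted after charcoal separation.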

[4] = molecular target: T3, Prostaglandin G/H synthase 1 (Ovis aries) (UniProt P05979); assay: Inhibition of ovine COX1 using arachidonic acid as substrate after 5 mins
T3 sequence (whole entry): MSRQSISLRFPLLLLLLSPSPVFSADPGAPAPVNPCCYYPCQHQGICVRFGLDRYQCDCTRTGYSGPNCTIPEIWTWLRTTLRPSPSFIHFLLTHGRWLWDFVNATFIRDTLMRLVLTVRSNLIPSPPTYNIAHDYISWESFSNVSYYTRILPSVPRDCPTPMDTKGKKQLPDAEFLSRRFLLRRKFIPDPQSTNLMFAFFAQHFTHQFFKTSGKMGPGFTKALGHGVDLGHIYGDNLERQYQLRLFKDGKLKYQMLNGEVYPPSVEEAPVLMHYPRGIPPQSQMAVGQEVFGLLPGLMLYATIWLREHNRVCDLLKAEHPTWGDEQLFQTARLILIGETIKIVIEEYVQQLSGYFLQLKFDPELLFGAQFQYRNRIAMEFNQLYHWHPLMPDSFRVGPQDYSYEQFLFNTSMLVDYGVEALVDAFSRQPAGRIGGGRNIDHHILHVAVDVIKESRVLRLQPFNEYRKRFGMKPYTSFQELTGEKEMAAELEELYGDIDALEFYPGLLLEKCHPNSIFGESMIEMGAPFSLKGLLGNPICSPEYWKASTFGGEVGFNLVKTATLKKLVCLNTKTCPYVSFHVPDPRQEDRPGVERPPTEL
Procedure, shortened: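 Oxygen-electrode assay at room temperature in 0.1 M Tris-HCl, pH 7.4, with 1 µM haematin, 2 mM phenol, 5 mM EDTA and 10 µM (final) arachidonic acid or 2-AG. Compound in EtOH was added and a 5 min baseline recorded. The reaction was started with ovine COX-1 or human recombinant COX-2 (200 U), and oxygen consumption was read in 10 s blocks. Means ± SEM, n = 3-4.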

[5] = molecular target: T2, Fatty-acid amide hydrolase 1 (Rattus norvegicus); assay: Reversible inhibition of rat brain FAAH at 0.03 to 1 uM using [3H]AEA as substrate preincubated for 60 mins followed by substrate addition by liquid scintillation counting analysis; procedure, shortened: as §2
[6] = molecular target: T2, Fatty-acid amide hydrolase 1 (Rattus norvegicus); assay: Inhibition of rat brain FAAH using [3H]AEA as substrate after 10 mins in presence of N-(3-Methylpyridin-2-yl)-2-(4-((2-(trifluoromethyl)pyridin-4-yl)amino)phenyl)propanamide by liquid scintillation counting analysis; procedure, shortened: as §1
[7] = molecular target: T2, Fatty-acid amide hydrolase 1 (Rattus norvegicus); assay: Reversible inhibition of rat brain FAAH at 0.03 to 1 uM using [3H]AEA as substrate preincubated for 60 mins followed by 20 fold compound dilution and subsequent substrate addition by liquid scintillation counting analysis; procedure, shortened: as §2

Ki [1] [nM]	inhibition [2]	inhibition [3]	inhibition [4]	inhibition [5]	inhibition [6]	inhibition [7]	SMILES
390	Active	Active	inactive				Cc1cccnc1NC(=O)C(C)c1ccc(Nc2ccnc(C(F)(F)F)c2)cc1 (configuration not stated)
				Active	Active	Active	CC(C(=O)Nc1ncccc1Cl)c1ccc(Nc2ccnc(C(F)(F)F)c2)cc1 (configuration not stated)

Reference: ChEMBL document CHEMBL4138113, “Novel propanamides as fatty acid amide hydrolase inhibitors” (Eur J Med Chem, 2017)
